Measured values: ChEMBL document CHEMBL1671627, “Increasing trends in antimicrobial resistance among clinically important anaerobes and Bacteroides fragilis isolates causing nosocomial infections: emerging resistance to carbapenems” (2008)
Values after ≈ are worked out from the molar mass of the structure shown.

Key:
Type in all cases: functional
Prevotella intermedia [1] = assay: Antibacterial activity against Prevotella intermedia assessed as susceptible isolates by CLSI agar dilution method in presence of clavulanate
In short: (§1)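 Agar dilution per CLSI guidelines on nonduplicate anaerobic bloodstream isolates collected at NTUH, January to December 2006. Isolates were spotted by Steers replicator onto supplemented Brucella blood agar and incubated anaerobically for 48 h at 35°C. MIC was the lowest drug concentration that inhibited growth. B. fragilis ATCC 25285, B. thetaiotaomicron ATCC 29741 and E. lentum ATCC 43055 were run as QC in each run.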

Prevotella bivia [2] = assay: Antibacterial activity against Prevotella bivia assessed as susceptible isolates by CLSI agar dilution method in presence of clavulanate; in short: as §1
Finegoldia magna [3] = assay: Antibacterial activity against beta-lactamase producing Finegoldia magna by CLSI agar dilution method in presence of clavulanate
In short: (§2)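 CLSI agar dilution MICs for anaerobic blood isolates (nonduplicate) collected from bloodstream-infection patients at a Taiwanese tertiary hospital, January–December 2006. Isolates were spotted by Steers replicator onto supplemented Brucella blood agar and incubated anaerobically for 48 h at 35°C. MIC was the lowest drug concentration inhibiting growth. Each run included B. fragilis ATCC 25285, B. thetaiotaomicron ATCC 29741 and E. lentum ATCC 43055 as quality-control strains.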

[4] = tested on: Peptostreptococcus anaerobius; assay: Antibacterial activity against beta-lactamase producing Peptostreptococcus anaerobius by CLSI agar dilution method in presence of clavulanate; in short: as §2
Finegoldia magna [5] = assay: Antibacterial activity against beta-lactamase producing Finegoldia magna assessed as resistant isolates by CLSI agar dilution method in presence of clavulanate
In short: (§3)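 207 nonduplicate anaerobic blood isolates from patients with bloodstream infections at NTUH, collected January–December 2006. MICs were determined by agar dilution following CLSI guidelines. Inocula were applied with a Steers replicator onto supplemented Brucella blood agar and incubated 48 h at 35°C in an anaerobic chamber. MIC was the lowest concentration inhibiting growth. B. fragilis ATCC 25285, B. thetaiotaomicron ATCC 29741 and E. lentum ATCC 43055 served as controls in each run.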

[6] = tested on: Fusobacterium necrophorum; assay: Antibacterial activity against Fusobacterium necrophorum by CLSI agar dilution method in presence of clavulanate; in short: as §1
Clostridium septicum [7] = assay: Antibacterial activity against beta-lactamase producing Clostridium septicum assessed as susceptible isolates by CLSI agar dilution method in presence of clavulanate; in short: as §2
[8] = tested on: Clostridium paraputrificum; assay: Antibacterial activity against beta-lactamase producing Clostridium paraputrificum assessed as susceptible isolates by CLSI agar dilution method in presence of clavulanate; in short: as §2
Prevotella intermedia [9] = assay: Antibacterial activity against Prevotella intermedia assessed as resistant isolates by CLSI agar dilution method in presence of clavulanate; in short: as §3
Prevotella intermedia [10] = assay: Antibacterial activity against Prevotella intermedia by CLSI agar dilution method in presence of clavulanate; in short: as §1
Bacteroides caccae [11] = assay: Antibacterial activity against beta-lactamase producing Bacteroides caccae assessed as resistant isolates by CLSI agar dilution method in presence of clavulanate; in short: as §3
[12] = tested on: Bacteroides thetaiotaomicron; assay: Antibacterial activity against beta-lactamase producing Bacteroides thetaiotaomicron assessed as susceptible isolates by CLSI agar dilution method in presence of clavulanate; in short: as §1
Parvimonas micra [13] = assay: Antibacterial activity against beta-lactamase producing Micromonas micros assessed as resistant isolates by CLSI agar dilution method in presence of clavulanate; in short: as §3
Bacteroides uniformis [14] = assay: Antibacterial activity against beta-lactamase producing Bacteroides uniformis assessed as resistant isolates by CLSI agar dilution method in presence of clavulanate; in short: as §3
Fusobacterium nucleatum [15] = assay: Antibacterial activity against Fusobacterium nucleatum by CLSI agar dilution method
Fusobacterium varium = assay: Antibacterial activity against Fusobacterium varium assessed as resistant isolates by CLSI agar dilution method in presence of Tazobactam; in short: as §3
[16] = tested on: Prevotella melaninogenica; assay: Antibacterial activity against Prevotella melaninogenica by CLSI agar dilution method
[17] = tested on: Bacteroides thetaiotaomicron; assay: Antibacterial activity against beta-lactamase producing Bacteroides thetaiotaomicron by CLSI agar dilution method
Parvimonas micra [18] = assay: Antibacterial activity against beta-lactamase producing Micromonas micros assessed as resistant isolates by CLSI agar dilution method
Fusobacterium mortiferum [19] = assay: Antibacterial activity against Fusobacterium mortiferum assessed as susceptible isolates by CLSI agar dilution method
Clostridium septicum [20] = assay: Antibacterial activity against beta-lactamase producing Clostridium septicum by CLSI agar dilution method in presence of Tazobactam; in short: as §2
[21] = tested on: Peptoniphilus asaccharolyticus; assay: Antibacterial activity against beta-lactamase producing Peptoniphilus asaccharolyticus assessed as susceptible isolates by CLSI agar dilution method
Bacteroides uniformis [22] = assay: Antibacterial activity against beta-lactamase producing Bacteroides uniformis by CLSI agar dilution method in presence of Tazobactam; in short: as §1
Prevotella bivia [23] = assay: Antibacterial activity against Prevotella bivia by CLSI agar dilution method in presence of Tazobactam; in short: as §1
Phocaeicola vulgatus [24] = assay: Antibacterial activity against beta-lactamase producing Bacteroides vulgatus assessed as resistant isolates by CLSI agar dilution method in presence of Tazobactam; in short: as §3
Bacteroides caccae [25] = assay: Antibacterial activity against beta-lactamase producing Bacteroides caccae by CLSI agar dilution method
Prevotella bivia [26] = assay: Antibacterial activity against Prevotella bivia assessed as susceptible isolates by CLSI agar dilution method in presence of Tazobactam; in short: as §1
Fusobacterium nucleatum [27] = assay: Antibacterial activity against Fusobacterium nucleatum assessed as susceptible isolates by CLSI agar dilution method
Clostridium tertium = assay: Antibacterial activity against beta-lactamase producing Clostridium tertium assessed as susceptible isolates by CLSI agar dilution method in presence of Tazobactam; in short: as §2
Phocaeicola vulgatus [28] = assay: Antibacterial activity against beta-lactamase producing Bacteroides vulgatus assessed as susceptible isolates by CLSI agar dilution method
Bacteroides uniformis [29] = assay: Antibacterial activity against beta-lactamase producing Bacteroides uniformis assessed as resistant isolates by CLSI agar dilution method
Fusobacterium mortiferum [30] = assay: Antibacterial activity against Fusobacterium mortiferum assessed as susceptible isolates by CLSI agar dilution method in presence of Tazobactam; in short: as §1
[31] = tested on: Peptoniphilus asaccharolyticus; assay: Antibacterial activity against beta-lactamase producing Peptoniphilus asaccharolyticus assessed as resistant isolates by CLSI agar dilution method
[32] = tested on: Peptostreptococcus anaerobius; assay: Antibacterial activity against beta-lactamase producing Peptostreptococcus anaerobius by CLSI agar dilution method
[33] = tested on: Peptoniphilus asaccharolyticus; assay: Antibacterial activity against beta-lactamase producing Peptoniphilus asaccharolyticus by CLSI agar dilution method in presence of Tazobactam; in short: as §2
Parvimonas micra [34] = assay: Antibacterial activity against beta-lactamase producing Micromonas micros assessed as resistant isolates by CLSI agar dilution method in presence of Tazobactam; in short: as §3
[35] = tested on: Bacteroides thetaiotaomicron; assay: Antibacterial activity against beta-lactamase producing Bacteroides thetaiotaomicron assessed as susceptible isolates by CLSI agar dilution method
[36] = tested on: Peptostreptococcus anaerobius; assay: Antibacterial activity against beta-lactamase producing Peptostreptococcus anaerobius by CLSI agar dilution method in presence of Tazobactam; in short: as §2

Work on `CC1(C)S[C@@H]2[C@H](NC(=O)[C@H](N)c3ccc(O)cc3)C(=O)N2[C@H]1C(=O)O` [AMOXICILLIN] yielded an Activity (Prevotella intermedia [1]) of 81%, an Activity (Prevotella bivia [2]) of 81% and an MIC50 (Finegoldia magna [3]) of 0.25 µg/mL. It also gave an MIC90 (Finegoldia magna [3]) of 2 µg/mL, an MIC50 [4] of 0.25 µg/mL and an MIC90 [4] of 2 µg/mL. The Activity (Finegoldia magna [5]) was 3%, the MIC50 [6] was 2 µg/mL and the MIC90 [6] was 4 µg/mL. For the same molecule, the Activity (Clostridium septicum [7]) was 96%, the Activity [8] was 96% and the Activity (Prevotella intermedia [9]) was 6%. It also gave an MIC50 (Prevotella intermedia [10]) of 4 µg/mL, an MIC90 (Prevotella intermedia [10]) of 16 µg/mL and an Activity (Bacteroides caccae [11]) of 30%. For the same molecule, the Activity [12] was 63%, the Activity (Parvimonas micra [13]) was 3% and the Activity (Bacteroides uniformis [14]) was 30%.
With `CCN1CCN(C(=O)N[C@@H](C(=O)N[C@@H]2C(=O)N3[C@@H]2SC(C)(C)[C@@H]3C(=O)O)c2ccccc2)C(=O)C1=O` [PIPERACILLIN] the MIC50 (Fusobacterium nucleatum [15]) was 2 µg/mL (≈ 3.86 µM), the MIC90 (Fusobacterium nucleatum [15]) was 8 µg/mL (≈ 15.5 µM) and the Activity (Fusobacterium varium) was 0%. For the same molecule, the MIC50 [16] was 16 µg/mL (≈ 30.9 µM), the MIC90 [16] was 128 µg/mL (≈ 247 µM) and the MIC50 [17] was 32 µg/mL (≈ 61.8 µM). The MIC90 [17] was over 128 µg/mL, the Activity (Parvimonas micra [18]) was 3% and the Activity (Fusobacterium mortiferum [19]) was 90%. It also gave an MIC50 (Clostridium septicum [20]) of 0.5 µg/mL, an MIC90 (Clostridium septicum [20]) of 2 µg/mL and an Activity [21] of 97%. The MIC50 (Bacteroides uniformis [22]) was 8 µg/mL, the MIC90 (Bacteroides uniformis [22]) was 16 µg/mL and the MIC (Prevotella bivia [23]) was 0.03 µg/mL. It also gave an MIC50 (Prevotella bivia [23]) of 0.03 µg/mL, an MIC90 (Prevotella bivia [23]) of 1 µg/mL and an Activity (Phocaeicola vulgatus [24]) of 4%. For the same molecule, the MIC50 (Bacteroides caccae [25]) was over 128 µg/mL, the MIC90 (Bacteroides caccae [25]) was over 128 µg/mL and the Activity (Prevotella bivia [26]) was 100%. It also gave an Activity (Fusobacterium nucleatum [27]) of 90%, an Activity (Clostridium tertium) of 100% and an Activity (Phocaeicola vulgatus [28]) of 35%. For the same molecule, the Activity (Bacteroides uniformis [29]) was 65%, the Activity (Fusobacterium mortiferum [30]) was 100% and the Activity [31] was 3%. It also gave an MIC50 [32] of 0.12 µg/mL (≈ 0.232 µM), an MIC90 [32] of 8 µg/mL (≈ 15.5 µM) and an MIC [33] of 0.03 µg/mL. For the same molecule, the MIC50 [33] was 0.03 µg/mL, the MIC90 [33] was 2 µg/mL and the Activity (Parvimonas micra [34]) was 0%. For the same molecule, the Activity [35] was 63%, the MIC [36] was 0.03 µg/mL and the MIC50 [36] was 0.03 µg/mL. For the same molecule, the MIC90 [36] was 2 µg/mL.
